Experimental data: ChEMBL document CHEMBL1806466, “2-Amino-4-methyl-5-phenylethyl substituted-7-N-benzyl-pyrrolo[2,3-d]pyrimidines as novel antitumor antimitotic agents that also reverse tumor resistance” (Bioorg Med Chem, 2011)
Calls of active or inactive are those of the source. The calls are words filed in the database; no cut-off is given here.

Key:
OVCAR-4 = assay: Antitumor activity against human OVCAR4 cells after 48 hrs by sulforhodamine B assay; type: functional; conditions: OVCAR-4, 48 h
Outline: (§1)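 NCI-60 screen, adherent lines: grown in RPMI 1640 with 5% FBS and 2 mM L-glutamine. Seeded at 5,000–40,000 cells/well by doubling time and preincubated 24 h at 37 °C, 5% CO2, with time-zero plates TCA-fixed. Five concentrations (10-fold or half-log) given for 48 h. Fixed with cold TCA (10% final), then SRB-stained and read at A515. GI50 is 50% reduction of net protein increase versus control.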

[1] = molecular target: Multidrug resistance-associated protein 1 (Homo sapiens, UniProt P33527); assay: Reversal of MRP1-mediated multidrug resistance in human MCF7/VP cells assessed as enhancement of cytotoxicity of vincristine after 48 hrs by sulforhodamine B assay; type: cell-based
Sequence of Multidrug resistance-associated protein 1 (P33527 whole entry): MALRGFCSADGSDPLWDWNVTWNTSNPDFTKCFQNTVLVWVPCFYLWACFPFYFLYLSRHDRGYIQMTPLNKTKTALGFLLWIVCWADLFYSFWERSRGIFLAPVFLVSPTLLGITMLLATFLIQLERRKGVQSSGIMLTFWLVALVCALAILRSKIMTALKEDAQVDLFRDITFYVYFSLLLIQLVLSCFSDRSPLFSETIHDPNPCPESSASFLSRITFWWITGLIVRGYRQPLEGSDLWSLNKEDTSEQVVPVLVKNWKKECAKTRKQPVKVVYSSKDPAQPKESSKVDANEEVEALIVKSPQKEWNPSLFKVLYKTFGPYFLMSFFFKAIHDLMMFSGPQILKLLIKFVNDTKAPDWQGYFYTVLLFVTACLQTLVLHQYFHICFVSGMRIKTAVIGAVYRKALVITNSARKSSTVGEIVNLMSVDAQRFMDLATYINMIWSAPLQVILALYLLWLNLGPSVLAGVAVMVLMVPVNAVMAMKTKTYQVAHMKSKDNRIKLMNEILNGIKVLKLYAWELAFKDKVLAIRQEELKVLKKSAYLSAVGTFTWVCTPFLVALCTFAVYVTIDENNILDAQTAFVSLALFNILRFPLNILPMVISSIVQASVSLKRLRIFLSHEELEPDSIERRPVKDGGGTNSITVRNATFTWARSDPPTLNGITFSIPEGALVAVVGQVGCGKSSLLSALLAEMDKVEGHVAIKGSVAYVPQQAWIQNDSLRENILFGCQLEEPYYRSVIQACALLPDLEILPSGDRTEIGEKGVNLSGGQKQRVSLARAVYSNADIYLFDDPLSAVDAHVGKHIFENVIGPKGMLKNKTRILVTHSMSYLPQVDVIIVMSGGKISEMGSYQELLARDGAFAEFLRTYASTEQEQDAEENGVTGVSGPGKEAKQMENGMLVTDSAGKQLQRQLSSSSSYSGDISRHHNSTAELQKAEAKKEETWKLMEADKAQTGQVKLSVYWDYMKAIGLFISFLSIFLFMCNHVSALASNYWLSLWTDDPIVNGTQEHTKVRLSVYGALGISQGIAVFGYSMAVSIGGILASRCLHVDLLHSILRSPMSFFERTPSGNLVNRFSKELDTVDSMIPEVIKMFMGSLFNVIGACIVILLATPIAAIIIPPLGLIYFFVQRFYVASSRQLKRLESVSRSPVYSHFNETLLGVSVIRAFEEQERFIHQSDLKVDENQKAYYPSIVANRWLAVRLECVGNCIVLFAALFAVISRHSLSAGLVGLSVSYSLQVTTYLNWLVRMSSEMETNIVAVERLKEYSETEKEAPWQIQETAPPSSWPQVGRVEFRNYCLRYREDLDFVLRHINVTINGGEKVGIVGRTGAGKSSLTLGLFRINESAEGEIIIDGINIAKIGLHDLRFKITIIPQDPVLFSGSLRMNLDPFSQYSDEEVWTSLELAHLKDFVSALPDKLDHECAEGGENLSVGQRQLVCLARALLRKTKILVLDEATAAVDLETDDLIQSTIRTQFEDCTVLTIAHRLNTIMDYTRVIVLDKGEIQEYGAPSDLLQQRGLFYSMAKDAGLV
Outline: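 MCF-7/VP cells plated at ~15% confluency and allowed 24 h to attach. […] Survival by SRB binding. MRP1 Antagonism Score = % survival without vincristine / % survival with vincristine.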

MCF7 = assay: Antitumor activity against human MCF7 cells after 48 hrs by sulforhodamine B assay; type: functional; conditions: MCF7, 48 h; outline: as §1
MOLT-4 = assay: Antitumor activity against human MOLT4 cells after 48 hrs by sulforhodamine B assay; type: functional; conditions: MOLT-4, 48 h
Outline: (§2)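 NCI-60 screen, suspension lines: grown in RPMI 1640 with 5% FBS and 2 mM L-glutamine. Seeded at 5,000–40,000 cells/well and preincubated 24 h at 37 °C, 5% CO2, with time-zero plates fixed. Five concentrations (10-fold or half-log) given for 48 h. Settled cells fixed with 80% TCA (16% final), then SRB-stained and read at 515 nm. GI50 is from the net growth relative to time zero and control.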

SNB-19 = assay: Antitumor activity against human SNB19 cells after 48 hrs by sulforhodamine B assay; type: functional; conditions: SNB-19, 48 h; outline: as §1
SW-620 = assay: Antitumor activity against human SW620 cells after 48 hrs by sulforhodamine B assay; type: functional; conditions: SW-620, 48 h; outline: as §1
M14 = assay: Antitumor activity against human M14 cells after 48 hrs by sulforhodamine B assay; type: functional; conditions: M14, 48 h; outline: as §1
Hs-578T = assay: Antitumor activity against human Hs578T cells after 48 hrs by sulforhodamine B assay; type: functional; outline: as §1
MDA-MB-468 = assay: Antitumor activity against human MDA-MB-468 cells after 48 hrs by sulforhodamine B assay; type: functional; conditions: MDA-MB-468, 48 h; outline: as §1
COLO 205 = assay: Antitumor activity against human COLO205 cells after 48 hrs by sulforhodamine B assay; type: functional; conditions: COLO 205, 48 h; outline: as §1
NCI/ADR = assay: Reversal of Pgp-mediated multidrug resistance in human NCI/ADR cells assessed as enhancement of cytotoxicity of vinblastine after 48 hrs by sulforhodamine B assay; type: cell-based
Outline: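 NCI/ADR cells plated at ~15% confluency and allowed 24 h to attach. […] Survival by SRB binding, each value the mean of three wells, with ethanol solvent controls. Pgp Antagonism Score = % survival without vinblastine / % survival with vinblastine.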

[2] = Cytotoxic activity against drug-resistant […]-deficient human NCI/ADR cells expressing Pgp after 48 hrs by sulforhodamine B assay; type: functional, cell-based; conditions: NCI/ADR-RES
Outline: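 Cells plated at ~15% confluency and allowed 24 h to attach, then exposed to varying test concentrations for 48 h. Survival by SRB binding, reported as % decrease in binding versus ethanol solvent controls, mean of three wells. For NCI/ADR, exposure with 0 or 50 nM vinblastine; for MCF-7/VP, with 0 or 1 nM vincristine.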

NCI-H322M = assay: Antitumor activity against human NCI-H322M cells after 48 hrs by sulforhodamine B assay; type: functional; outline: as §1
HCC 2998 = assay: Antitumor activity against human HCC2998 cells after 48 hrs by sulforhodamine B assay; type: functional; conditions: HCC 2998, 48 h; outline: as §1
BT-549 = assay: Antitumor activity against human BT549 cells after 48 hrs by sulforhodamine B assay; type: functional; conditions: BT-549, 48 h; outline: as §1
SF-268 = assay: Antitumor activity against human SF268 cells after 48 hrs by sulforhodamine B assay; type: functional; conditions: SF-268, 48 h; outline: as §1
A498 = assay: Antitumor activity against human A498 cells after 48 hrs by sulforhodamine B assay; type: functional; conditions: A498, 48 h; outline: as §1
HOP-62 = assay: Antitumor activity against human HOP62 cells after 48 hrs by sulforhodamine B assay; type: functional; conditions: HOP-62, 48 h; outline: as §1
SK-MEL-2 = assay: Antitumor activity against human SK-MEL-2 cells after 48 hrs by sulforhodamine B assay; type: functional; conditions: SK-MEL-2, 48 h; outline: as §1
ACHN = assay: Antitumor activity against human ACHN cells after 48 hrs by sulforhodamine B assay; type: functional; outline: as §1
HT-29 = assay: Antitumor activity against human HT-29 cells after 48 hrs by sulforhodamine B assay; type: functional; conditions: HT-29, 48 h; outline: as §1
T47D = assay: Antitumor activity against human T47D cells after 48 hrs by sulforhodamine B assay; type: functional
Outline: (§3)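 NCI-60 panel lines grown in RPMI 1640 with 5% FBS and 2 mM L-glutamine. Cells plated at 5,000–40,000/well by doubling time, given 24 h before drug, then exposed to five concentrations for 48 h at 37 °C. Time-zero plates fixed with TCA. Cells fixed with TCA, stained with 0.4% SRB, read at 515 nm. GI50 = 50% reduction in net protein increase versus control.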

MDA-MB-435 = assay: Antitumor activity against human MDA-MB-435 cells after 48 hrs by sulforhodamine B assay; type: functional; conditions: MDA-MB-435, 48 h; outline: as §1
RPMI-8226 = assay: Antitumor activity against human RPMI8226 cells after 48 hrs by sulforhodamine B assay; type: functional; conditions: RPMI-8226, 48 h; outline: as §2
SF-295 = assay: Antitumor activity against human SF295 cells after 48 hrs by sulforhodamine B assay; type: functional; conditions: SF-295, 48 h; outline: as §1
SK-MEL-28 = assay: Antitumor activity against human SK-MEL-28 cells after 48 hrs by sulforhodamine B assay; type: functional; conditions: SK-MEL-28, 48 h; outline: as §1
UO-31 = assay: Antitumor activity against human UO31 cells after 48 hrs by sulforhodamine B assay; type: functional; conditions: UO-31, 48 h; outline: as §3
PC-3 = assay: Antitumor activity against human PC3 cells after 48 hrs by sulforhodamine B assay; type: functional; conditions: PC-3, 48 h; outline: as §1
Bos taurus = species: Bos taurus; assay: Effect on bovine brain microtubule depolymerization assessed as decrease in absorbance at wavelength 340 nm after 15 mins
Outline: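 Bovine brain tubulin purified by three assembly/disassembly cycles followed by ion exchange. Tubulin at 2.5 mg/mL […] in 1 M glutamate, pH 6.6, with 4% DMSO, preincubated with compound at 0 °C for 15 min. 0.5 mM GTP then added and samples warmed to 37 °C. A340 monitored about 60 min.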

UACC-257 = assay: Antitumor activity against human UACC257 cells after 48 hrs by sulforhodamine B assay; type: functional; conditions: UACC-257, 48 h; outline: as §3
MDA-MB-231 = assay: Antitumor activity against human MDA-MB-231 cells after 48 hrs by sulforhodamine B assay; type: functional; conditions: MDA-MB-231, 48 h; outline: as §1
U-251 = assay: Antitumor activity against human U251 cells after 48 hrs by sulforhodamine B assay; type: functional; conditions: U-251, 48 h; outline: as §3

COc1cc(CCc2cn(Cc3ccccc3)c3nc(N)nc(C)c23)c(OC)c(OC)c1OC
GI50 (OVCAR-4): 8.83 µM
Activity [1]: Not Active
GI50 (MCF7): 1.05 µM
GI50 (MOLT-4): 3.96 µM
GI50 (SNB-19): 4.68 µM
GI50 (SW-620): 3.19 µM
GI50 (M14): 3.33 µM
GI50 (Hs-578T): 2.46 µM
GI50 (MDA-MB-468): 2.82 µM
GI50 (COLO 205): 2.8 µM
Activity (NCI/ADR): Active
IC50 [2]: 7 µM
GI50 (NCI-H322M): 6.92 µM
GI50 (HCC 2998): 5.89 µM
GI50 (BT-549): 9.75 µM
GI50 (SF-268): 4.4 µM
GI50 (A498): 2.25 µM
GI50 (HOP-62): 3.96 µM
GI50 (SK-MEL-2): 5.09 µM
GI50 (ACHN): 9.36 µM
GI50 (HT-29): 3.6 µM
GI50 (T47D): 1.69 µM
GI50 (MDA-MB-435): 0.34 µM
GI50 (RPMI-8226): 1.69 µM
GI50 (SF-295): 1.39 µM
GI50 (SK-MEL-28): 4.05 µM
GI50 (UO-31): 5.37 µM
GI50 (PC-3): 3.08 µM
Activity (Bos taurus): Active
GI50 (UACC-257): 10.4 µM
GI50 (MDA-MB-231): 3.69 µM
GI50 (U-251): 3.93 µM
